Screens (PubChem)
S1P4 antag: human S1P4 receptor antagonism; O95977; inhibition, % at 4.98 µM; S1P4-expressing cells, antagonist mode, reporter read-out; 220,000 compounds, 0.26% hits; in the data active means inhibition above about 29%;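 further: 0% = wells stimulated with agonist and 100% = vehicle wells without agonist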
Target sequence (O95977 whole entry, looked up): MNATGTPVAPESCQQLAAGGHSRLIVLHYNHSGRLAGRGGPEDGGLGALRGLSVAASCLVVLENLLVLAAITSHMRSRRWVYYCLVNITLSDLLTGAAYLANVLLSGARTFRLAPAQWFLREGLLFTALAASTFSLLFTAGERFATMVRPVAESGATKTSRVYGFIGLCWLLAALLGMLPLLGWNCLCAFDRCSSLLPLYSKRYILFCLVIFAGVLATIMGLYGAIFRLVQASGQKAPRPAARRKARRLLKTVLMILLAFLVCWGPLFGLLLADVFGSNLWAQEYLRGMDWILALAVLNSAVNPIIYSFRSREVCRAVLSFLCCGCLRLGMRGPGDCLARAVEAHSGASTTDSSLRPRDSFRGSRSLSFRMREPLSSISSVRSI
Mdm2 ligase inh: inhibitors of human Mdm2 E3 ubiquitin ligase; Q00987; cell-based MDM2 ubiquitination luciferase reporter, 2 h; 0 = plate control, 100 = twice control, blank-subtracted; signal enhancement, % at 5 µM; 210,000 compounds, 0.11% hits;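 active means signal enhancement of 30% or more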;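 further: luminescence tracks abundance of the self-degrading MDM2-luciferase fusion protein; higher signal means inhibition of MDM2 E3 ligase activity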
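system = mammalian cells stably expressing self-ubiquitinating, self-degrading MDM2 E3–luciferase fusion | quantity = 2000 cells per well seeded | incubation = 4 h cell settling then 2 h compound exposure, 37 °C | signal = SteadyLite luminescence, 15 min reagent step | benchmarks = plate control and blank wells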
S1P4 agonist: agonists of human S1P4 receptor; O95977; S1P4-expressing cell line, agonist reporter assay; activation, % at 4.98 µM; 220,000 compounds, 0.35% hits; in the data active means activation above about 11%;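 further: 0% = DMSO vehicle and 100% = reference agonist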
S1P3 antag: antagonists of human S1P3 receptor. CHO S1P3 NFAT-BLA reporter, FRET fluorescence, antagonist mode. Q99500. 170,000 compounds, 0.27% hits. inhibition, % at 4.98 µM. AID 485;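 active means inhibition above the plate cutoff, the mean inhibition of test wells on that plate plus 3 SD, cut at about 28% in these data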;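 further: cells challenged with S1P at its EC80 of 0.8 µM; blue over green emission ratio from cleaved BLA substrate after 4 h stimulation; 0% = S1P-stimulated wells and 100% = unstimulated DMSO-only wells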
Lmaj promast: reduces viability of Leishmania major promastigotes; AID 1063; inhibition, % at 10 µM; 200,000 compounds, 9% hits; resazurin fluorescence viability; in the data active means inhibition above about 50%;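 further: promastigotes grown with compound for 44 hours at 28 °C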
Active calls of the source: *. The entries come from a sample that favours hits as a whole.

Results for Clc1cc(Br)ccc1OCCOCCN1CCOCC1 ?
S1P4 antag: -22; Mdm2 ligase inh: -1; S1P4 agonist: 0; S1P3 antag: 9; Lmaj promast: 96*

Results for CCOC(=O)c1ccc(CNCc2ccc(C)cc2)cc1 ?
S1P4 antag: -12; S1P4 agonist: -1; S1P3 antag: -10; Lmaj promast: 79*

How did CCOc1ccc2[nH]c(=O)c(CN(Cc3cccs3)C(CC)c3nnnn3C(C)(C)CC)cc2c1 (stereo unspecified) do in these assays?
S1P4 antag: -12; Mdm2 ligase inh: 14; S1P4 agonist: 0; S1P3 antag: 16; Lmaj promast: 75*

Results for COC(=O)Cc1cc(OC)c(OC)cc1S(=O)(=O)N(C)C ?
S1P4 antag: -11; Mdm2 ligase inh: -6; S1P4 agonist: -1; S1P3 antag: -6; Lmaj promast: -2

What do the screens show for `CC(C)(C)OC(=O)N[C@@H](Cc1ccccc1)c1nnc(S(=O)(=O)Cc2ccccc2)o1`?
S1P4 antag: 73*; Mdm2 ligase inh: -9; S1P4 agonist: -4; S1P3 antag: -9; Lmaj promast: -5

How did CCCCc1ccc(NC(=S)Nc2ccc(Nc3ccc(OC)cc3)cc2)cc1 do in these assays?
S1P4 antag: -14; Mdm2 ligase inh: -3; S1P4 agonist: 0; S1P3 antag: -14; Lmaj promast: 60*

How did O=C(CC(C(=O)N1CCc2ccccc21)n1ccnc1)NCc1cccnc1 (stereo unspecified) do in these assays?
S1P4 antag: -6; Mdm2 ligase inh: -8; S1P4 agonist: 0; S1P3 antag: 2; Lmaj promast: -3

Results for O=S(=O)(NCc1ccccc1)c1cccc2cccnc12 ?
S1P4 antag: -2; Mdm2 ligase inh: -15; S1P4 agonist: 3; Lmaj promast: 64*

What do the screens show for `COC(=O)c1ccc(C(C(=O)NC2CCCCC2)N(Cc2ccc(F)cc2)C(=O)Cc2cccs2)cc1` (stereo unspecified)?
S1P4 antag: 0; Mdm2 ligase inh: -3; S1P4 agonist: -2; S1P3 antag: -3; Lmaj promast: 56*

What do the screens show for `Cc1ccc(C2C(C#N)=C(N)Oc3cc(C)oc(=O)c32)o1` (stereo unspecified)?
S1P4 antag: -12; Mdm2 ligase inh: -1; S1P4 agonist: -1; S1P3 antag: -1; Lmaj promast: 100*

Results for Cc1cc(C)cc(NC(=O)CSc2nc(CSc3ccc(Cl)cc3)cc(=O)[nH]2)c1 ?
S1P4 antag: 4; Mdm2 ligase inh: -8; S1P4 agonist: -1; S1P3 antag: -22

Results for CC(C)Cn1c(/C=C/c2ccco2)nc2ccccc21 ?
S1P4 antag: 0; Mdm2 ligase inh: -7; S1P4 agonist: 1; S1P3 antag: -7; Lmaj promast: 61*

Results for CCOc1cc(C(=S)N2CCCCC2)ccc1OCC(=O)NCc1ccccc1 ?
S1P4 antag: -11; Mdm2 ligase inh: -10; S1P4 agonist: -1; Lmaj promast: 11

How did O=C(CCc1nnc(CCc2ccccc2)o1)N1CCCC1c1nccs1 (stereo unspecified) do in these assays?
S1P4 antag: 2; Mdm2 ligase inh: -7; S1P4 agonist: -1; S1P3 antag: -14; Lmaj promast: -4

Results for COc1ccc(COc2cc(-c3cccc(OC)c3)nc3ccc(NC(=O)c4ccc(N(C)C)cc4)cc23)cc1 ?
S1P4 antag: 10; S1P4 agonist: 1; S1P3 antag: -1; Lmaj promast: 84*

Results for COc1ccc(-n2c3c(cc(C(=O)NNc4ccccc4)c2=O)C(=O)CC(C)(C)C3)cc1 ?
S1P4 antag: 11; Mdm2 ligase inh: -5; S1P4 agonist: -3; S1P3 antag: -3; Lmaj promast: 60*

How did COc1ccc(CCNC(=O)c2ccc(CNS(=O)(=O)c3cc(C)ccc3C)cc2)cc1OC do in these assays?
S1P4 antag: 1; Mdm2 ligase inh: -5; S1P4 agonist: 1; Lmaj promast: 7

How did Cc1ccc(S(=O)(=O)N2CCCOC2CNC(=O)C(=O)NC2CCCCC2)cc1 (stereo unspecified) do in these assays?
S1P4 antag: 8; Mdm2 ligase inh: -4; S1P4 agonist: 1; S1P3 antag: -6; Lmaj promast: 9

Results for Cc1ccc(C(C(=O)NC2CCCCC2)N(Cc2ccco2)C(=O)Cn2cnc3ccccc32)cc1 (stereo unspecified) ?
S1P4 antag: -8; Mdm2 ligase inh: 14; S1P4 agonist: 2; Lmaj promast: 60*

How did CCCOc1ccccc1Nc1nnc(C)c(=O)[nH]1 do in these assays?
S1P4 antag: 6; Mdm2 ligase inh: -11; S1P4 agonist: 0; S1P3 antag: -8; Lmaj promast: -1

Results for COc1ccc(C2C(C(=O)N3CCCCC3)CCC(=O)N2c2cc(OC)c(OC)c(OC)c2)cc1 (stereo unspecified) ?
S1P4 antag: -2; Mdm2 ligase inh: 38*; S1P4 agonist: 0; Lmaj promast: -4

What do the screens show for `CC(=O)c1ccc(N=C2SCCCN2C(=O)C2CCCC2)cc1`?
S1P4 antag: -2; Mdm2 ligase inh: -6; S1P4 agonist: 1; S1P3 antag: -2; Lmaj promast: 64*

What do the screens show for `Clc1ccccc1OCCN1CCC(Cc2ccccc2)CC1`?
S1P4 antag: -2; Mdm2 ligase inh: -14; S1P4 agonist: 2; S1P3 antag: 5; Lmaj promast: 90*

What do the screens show for `CC1(C)CC(=O)c2sc(NC(=O)CCS(=O)(=O)c3ccccc3)nc2C1`?
S1P4 antag: 7; Mdm2 ligase inh: -30; S1P4 agonist: 1; Lmaj promast: 78*

What do the screens show for `O=C(Cn1nc2n(c1=O)-c1ccccc1SC2)N/N=C/c1ccncc1`?
S1P4 antag: 6; Mdm2 ligase inh: 0; S1P4 agonist: 0; S1P3 antag: -1

How did COC(=O)C1=C(C)N(C)C(C)=C(C(=O)OC)C1c1ccncc1 do in these assays?
S1P4 antag: 2; Mdm2 ligase inh: -10; S1P4 agonist: 0; S1P3 antag: -20; Lmaj promast: 2

How did COc1ccc(N(CC(=O)NCCC2=CCCCC2)S(=O)(=O)c2c(C)[nH]c(=O)[nH]c2=O)cc1 do in these assays?
S1P4 antag: 6; Mdm2 ligase inh: -18; S1P4 agonist: -1; S1P3 antag: 1

Results for COC(=O)C1=C(C)NC(=O)CC1c1cc2c(cc1Br)OCO2 (stereo unspecified) ?
S1P4 antag: -16; Mdm2 ligase inh: -5; S1P4 agonist: 2; S1P3 antag: 0; Lmaj promast: -3

What do the screens show for `Cn1ncc(Br)c1C(=O)OCC(=O)Nc1nc(-c2ccccc2)cs1`?
S1P4 antag: -24; S1P4 agonist: -3; Lmaj promast: 47

Results for Cc1cc(C)nc(N/N=C2/CCCC/C2=C\c2ccccc2)n1 ?
S1P4 antag: -20; Mdm2 ligase inh: -28; S1P4 agonist: 2; S1P3 antag: -7; Lmaj promast: 100*

Results for CCOC(=O)N(C)c1ccc(C(O)(C(F)(F)F)C(F)(F)F)cc1 ?
S1P4 antag: -15; Mdm2 ligase inh: -8; S1P4 agonist: 3; S1P3 antag: -2; Lmaj promast: 100*

Results for O=C(c1cccs1)N1N=C(c2ccc(O)cc2)CC1c1ccccc1 (stereo unspecified) ?
S1P4 antag: -13; Mdm2 ligase inh: 16; S1P4 agonist: 1; S1P3 antag: -4; Lmaj promast: 64*
